According to ChEMBL document CHEMBL3351959, “Antinociceptive and antidepressant-like action of endomorphin-2 analogs with proline surrogates in position 2” (Bioorg Med Chem, 2014):
Calls of active or inactive are those of the source.

What was measured:
Mus musculus [1] = test: Antinociceptive activity in mouse assessed as inhibition of EM-2-induced jumping at 1 ug, icv by hot-plate test; format: functional, organism-based
Mus musculus [2] = test: Antidepressant activity in mouse assessed as reduction in immobility time at 3 ug, icv co-administered with naltrindole measured 10 mins post-dose by forced swim test; format: functional, organism-based
How it was run: (§1)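 Forced swim test in mice with the peptide at 3 µg/animal icv, co-injected with β-FNA (1 µg/animal), naltrindole (1 µg/animal) or nor-BNI (5 µg/animal). Swim starts 10 min after injection; 6-min session in water at 22 ± 1 °C; automated scoring of total immobility; 10 mice per group.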

Mus musculus [3] = test: Antinociceptive activity in icv dosed mouse assessed as inhibition of EM-2-induced jumping by hot-plate test; format: functional, organism-based
How it was run: (§2)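 Hot-plate test in mice. Peptides are dissolved in DMSO, diluted with saline and given icv into the left ventricle (0.1–10 µg/animal). The read-out is latency to jumping, expressed as %MPE = (test − control latency)/(cut-off − control latency) × 100, with a 240 s cut-off. 10 mice per group.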

Mus musculus [4] = test: Antinociceptive activity in mouse assessed as inhibition of EM-2-induced jumping at 3 ug, icv co-administered with beta-funaltrexamine by hot-plate test; format: functional, organism-based
How it was run: (§3)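 Hot-plate jumping latency in mice given the peptide at 3 µg/animal icv together with β-FNA (1 µg/animal), naltrindole (1 µg/animal) or nor-BNI (5 µg/animal, per the figure legend). Result is expressed as %MPE with a 240 s cut-off; 10 mice per group; one-way ANOVA with Student–Newman–Keuls.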

Mus musculus [5] = test: Antidepressant activity in mouse assessed as reduction in immobility time at 3 to 10 ug, icv measured 10 mins post-dose by forced swim test; format: functional, organism-based
How it was run: (§4)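 Mice given a vehicle or peptide icv, then 20 min before testing kept in small individual cages at 22 ± 1 °C. The test begins 10 min after injection: groups of four swim for 6 min in Plexiglas cylinders (14 cm internal diameter) holding water at 22 ± 1 °C to 12 cm depth. Total immobility is scored by an automated system. Dose range 0.3–10 µg/animal; 10 mice per group.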

Mus musculus [6] = test: Antidepressant activity in mouse assessed as reduction in immobility time at 3 ug, icv co-administered with beta-funaltrexamine measured 10 mins post-dose by forced swim test; format: functional, organism-based; how it was run: as §1
Brain = test: Stability in rat brain homogenate assessed as degradation rate constant measured up to 60 mins by RP-HPLC analysis; format: ADME, tissue-based; conditions: 1 h
How it was run: (§5)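 Peptides are incubated at 37 °C with rat brain homogenate as the protease source. Samples taken at 0, 7.5, 15, 22.5, 30 and 60 min are analysed by RP-HPLC to derive the degradation rate constant k and the half-life. Three independent experiments in duplicate; mean ± SEM.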

Mu-type opioid receptor = Mu-type opioid receptor (Rattus norvegicus, UniProt P33535); test: Displacement of [3H]DAMGO from MOR in rat brain membranes; format: cell membranes, Membrane
How it was run: (§6)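 Competitive binding on rat brain membranes: displacement of [³H]DAMGO (MOR) or [³H][Ile5,6]deltorphin-2 (DOR), reported as IC50. Three independent experiments, each run in duplicate, given as mean ± SEM. The DOR/MOR ratio is calculated from these IC50 values.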

Mus musculus [7] = test: Antidepressant activity in mouse assessed as reduction in immobility time at 3 ug, icv co-administered with nor-binaltorphimine measured 10 mins post-dose by forced swim test; format: functional, organism-based; how it was run: as §1
Mus musculus [8] = test: Antinociceptive activity in mouse assessed as inhibition of EM-2-induced jumping at 3 ug, icv co-administered with naltrindole by hot-plate test; format: functional, organism-based; how it was run: as §3
Mus musculus [9] = test: Antinociceptive activity in mouse assessed as inhibition of EM-2-induced jumping at 3 ug, icv co-administered with nor-binaltorphimine by hot-plate test; format: functional, organism-based; how it was run: as §3
Rattus norvegicus [10] = species on record: Rattus norvegicus; test: Selectivity ratio of IC50 for KOR in guinea pig brain membranes to IC50 for MOR in rat brain membranes; format: cell membranes
How it was run: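 Ratio of the KOR IC50, from displacement of [³H]nor-BNI in guinea pig brain membranes, to the MOR IC50, from displacement of [³H]DAMGO in rat brain membranes. Three independent experiments in duplicate.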

Rattus norvegicus [11] = species on record: Rattus norvegicus; test: Selectivity ratio of IC50 for DOR in rat brain membranes to IC50 for MOR in rat brain membranes; format: cell membranes; how it was run: as §6
Mus musculus [12] = test: Antidepressant activity in mouse assessed as reduction in immobility time at 3 ug, icv measured 10 mins post-dose by tail suspension test; format: functional, organism-based
How it was run: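 Tail suspension: mice held 20 min beforehand in small individual cages. Ten minutes after an icv injection of vehicle or peptide (3 µg/animal), each mouse is suspended by the tail with adhesive tape and immobility is recorded. 10 mice per group.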

[13] = target: Kappa-type opioid receptor (Cavia porcellus, UniProt P41144); test: Displacement of [3H]nor-BNI from KOR in guinea pig brain membranes; format: cell membranes, Membrane
[14] = target: Delta-type opioid receptor (Rattus norvegicus, UniProt P33533); test: Displacement of [3H](Ile5,6)deltorphin-2 from DOR in rat brain membranes; format: cell membranes, Membrane; how it was run: as §6
Mus musculus [15] = test: Antidepressant activity in icv dosed mouse assessed as reduction in immobility time measured 10 mins post-dose by forced swim test; format: functional, organism-based; how it was run: as §4
Mus musculus [16] = test: Antidepressant-like activity in mouse assessed as horizontal locomotor activity at 3 ug, icv measured […] post-dose by locomotor activity assay; format: organism-based; conditions: in vivo, icv_or_intrathecal, 20 min
[17] = Half life in rat brain homogenate by RP-HPLC analysis; format: ADME, tissue-based; how it was run: as §5
Mus musculus [18] = test: Antinociceptive activity in mouse assessed as inhibition of EM-2-induced jumping at 3 ug, icv by hot-plate test; format: functional, organism-based; how it was run: as §2
Mus musculus [19] = test: Toxicity in mouse assessed as increase in immobility time at >3 ug, icv by forced swim test; format: organism-based; conditions: in vivo, icv_or_intrathecal
Mus musculus [20] = test: Toxicity in mouse assessed as mortality at >3 ug, icv; format: organism-based; conditions: in vivo, icv_or_intrathecal
Mus musculus [21] = test: Antidepressant activity in mouse assessed as reduction in immobility time at 3 ug, icv measured 10 mins post-dose by forced swim test; format: functional, organism-based; how it was run: as §4

Kappa-type opioid receptor, sequence (P41144 whole entry): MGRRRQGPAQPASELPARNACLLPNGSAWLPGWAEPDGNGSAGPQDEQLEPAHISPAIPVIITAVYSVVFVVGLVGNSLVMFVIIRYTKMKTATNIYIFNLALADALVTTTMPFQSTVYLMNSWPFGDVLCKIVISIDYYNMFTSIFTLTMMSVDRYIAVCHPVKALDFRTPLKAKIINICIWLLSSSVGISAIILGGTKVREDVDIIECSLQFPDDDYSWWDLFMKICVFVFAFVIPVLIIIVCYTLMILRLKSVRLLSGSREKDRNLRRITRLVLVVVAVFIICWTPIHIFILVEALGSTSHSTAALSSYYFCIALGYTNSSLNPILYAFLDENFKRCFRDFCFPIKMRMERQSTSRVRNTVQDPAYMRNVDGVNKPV
Delta-type opioid receptor, sequence (P33533 whole entry): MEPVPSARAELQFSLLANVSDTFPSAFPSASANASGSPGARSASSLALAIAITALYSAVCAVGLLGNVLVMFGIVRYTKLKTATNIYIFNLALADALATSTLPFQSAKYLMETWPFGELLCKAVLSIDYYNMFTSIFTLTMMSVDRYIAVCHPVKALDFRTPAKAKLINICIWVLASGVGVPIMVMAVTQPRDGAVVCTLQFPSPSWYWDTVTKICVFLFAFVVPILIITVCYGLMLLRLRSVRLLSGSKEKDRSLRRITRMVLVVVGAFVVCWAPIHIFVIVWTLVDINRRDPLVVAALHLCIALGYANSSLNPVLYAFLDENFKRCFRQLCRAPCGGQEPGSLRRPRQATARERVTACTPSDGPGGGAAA
Mu-type opioid receptor, sequence (P33535 whole entry): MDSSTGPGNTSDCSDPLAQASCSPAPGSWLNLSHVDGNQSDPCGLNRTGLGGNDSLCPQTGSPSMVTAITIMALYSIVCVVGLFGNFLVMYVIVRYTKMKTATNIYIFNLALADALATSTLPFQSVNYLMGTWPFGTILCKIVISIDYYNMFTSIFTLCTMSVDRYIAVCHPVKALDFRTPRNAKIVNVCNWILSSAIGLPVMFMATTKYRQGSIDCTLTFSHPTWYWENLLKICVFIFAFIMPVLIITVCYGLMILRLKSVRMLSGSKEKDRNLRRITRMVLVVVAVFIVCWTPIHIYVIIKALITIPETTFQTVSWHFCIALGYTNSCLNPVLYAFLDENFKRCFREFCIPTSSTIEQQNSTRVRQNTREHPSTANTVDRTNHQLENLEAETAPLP

| Compound | inhibition (Mus musculus [1]) | K (Brain) | IC50 (Mu-type opioid receptor) | Ratio IC50 (Rattus norvegicus [10]) | Ratio IC50 (Rattus norvegicus [11]) | Activity (Mus musculus [12]) | IC50 [13] | IC50 [14] | half-life [17] | further results |
| --- | --- | --- | --- | --- | --- | --- | --- | --- | --- | --- |
| COC(=O)/C=C/C(=O)N[C@@H]1CC[C@@]2(O)[C@H]3Cc4ccc(O)c5c4[C@@]2(CCN3CC2CC2)[C@H]1O5 | inactive | – | – | – | – | – | – | – | – | – |
| Oc1ccc2c3c1O[C@H]1c4[nH]c5c(c4C[C@@]4(O)[C@@H](C2)N(CC2CC2)CC[C@]314)C[C@@]1(O)[C@H]2Cc3ccc(O)c4c3[C@@]1(CCN2CC1CC1)[C@H]5O4 | inactive | – | – | – | – | – | – | – | – | – |
| Oc1ccc2c3c1O[C@H]1c4[nH]c5ccccc5c4C[C@@]4(O)[C@@H](C2)N(CC2CC2)CC[C@]314 | inactive | – | – | – | – | – | – | – | – | – |
| NC(=O)[C@H](Cc1ccccc1)NC(=O)[C@H](Cc1ccccc1)NC(=O)[C@H]1CN(C(=O)[C@@H](N)Cc2ccc(O)cc2)C[C@@H]1c1ccccc1 (mixture of isomers) | – | 0.0212 min⁻¹ | 0.85 nM | 31.9 | 10.7 | Active | 27.1 nM | 9.06 nM | 32.5 min | Activity (Mus musculus [2]): inactive; inhibition (Mus musculus [3]): Dose-dependent effect; inhibition (Mus musculus [4]): inactive; Activity (Mus musculus [5]): Active; Activity (Mus musculus [6]): Active; Activity (Mus musculus [7]): inactive; inhibition (Mus musculus [8]): Active; inhibition (Mus musculus [9]): Active; Activity (Mus musculus [15]): Dose-dependent effect; Activity (Mus musculus [16]): Non-toxic |
| NC(=O)[C@H](Cc1ccccc1)NC(=O)[C@H](Cc1ccccc1)NC(=O)[C@@H]1CN(C(=O)[C@@H](N)Cc2ccc(O)cc2)C[C@H]1c1ccccc1 (mixture of isomers) | – | 0.018 min⁻¹ | 2.91 nM | > 1000 | > 1000 | inactive | > 1000 nM | > 1000 nM | 38.3 min | inhibition (Mus musculus [18]): inactive; Activity (Mus musculus [19]): Toxic; Activity (Mus musculus [20]): Toxic; Activity (Mus musculus [21]): inactive |
| NC(=O)[C@H](Cc1ccccc1)NC(=O)[C@H](Cc1ccccc1)NC(=O)[C@@H]1CCCN1C(=O)[C@@H](N)Cc1ccc(O)cc1 [ENDOMORPHIN 2] | – | – | – | – | – | – | – | – | 6 min | – |
